# Source: ChEMBL document CHEMBL2176935, “Discovery and lead optimization of a novel series of CC chemokine receptor 1 (CCR1)-selective piperidine antagonists via parallel synthesis” (J Med Chem, 2012)
# pIC50: −log10 of the molar value.
# Tests used:
# [1] = tested on: Liver microsomes; test: Stability in rat liver microsomes assessed as compound remaining; format: ADME, Microsome
# [2] = Oral bioavailability life in mouse at 5.2 mg/kg; format: ADME, organism-based; conditions: in vivo
# [3] = molecular target: Cytochrome P450 2C9 (Homo sapiens, UniProt P11712); test: Inhibition of recombinant CYP2C9 expressed in baculovirus-infected insect cells using fluorogeinc substrate; format: ADME
# Summary of the method: (§1)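 Recombinant CYP Supersomes premixed with fluorogenic substrate in potassium phosphate buffer and prewarmed 30 min at 37 °C with test substance. Reaction started with NADPH-regenerating system, incubated at 37 °C, then quenched with 80% acetonitrile/20% 0.5 M TRIS-base.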
# [4] = molecular target: T1, C-C chemokine receptor type 1 (Mus musculus, UniProt P51675); test: Displacement of [125I]MIP-1alpha from CCR1 in mouse WEHI 274.1 cells incubated for 60 mins; format: cell-based
# T1 sequence (P51675 whole entry): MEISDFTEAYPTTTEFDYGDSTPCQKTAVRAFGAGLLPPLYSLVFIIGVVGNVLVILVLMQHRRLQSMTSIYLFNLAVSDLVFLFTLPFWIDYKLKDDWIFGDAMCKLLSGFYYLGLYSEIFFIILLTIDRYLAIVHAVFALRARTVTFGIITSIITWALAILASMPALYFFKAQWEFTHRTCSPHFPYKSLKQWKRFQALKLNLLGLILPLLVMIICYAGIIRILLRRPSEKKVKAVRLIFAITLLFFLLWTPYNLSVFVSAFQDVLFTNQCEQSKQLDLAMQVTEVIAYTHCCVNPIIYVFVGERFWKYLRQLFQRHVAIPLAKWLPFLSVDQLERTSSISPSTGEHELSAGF
# Summary of the method: (§2)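 Cross-species binding using human 125I-MIP-1α at 0.08 nM final. Nonspecific binding measured with excess unlabeled ligand. Incubated 60 min at room temperature, washed, air-dried, filters gamma-counted. Cells were the mouse WEHI 274.1 line, rat thioglycollate-elicited peritoneal cells, and rabbit peripheral blood mononuclear cells.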
# [5] = molecular target: T2, C-C chemokine receptor type 1 (Rattus norvegicus, UniProt A6I4C9); test: Displacement of [125I]MIP-1alpha from CCR1 in rat thioglycolate-elicited peritoneal cells incubated for 60 mins; summary of the method: as §2
# T2 sequence (A6I4C9 whole entry): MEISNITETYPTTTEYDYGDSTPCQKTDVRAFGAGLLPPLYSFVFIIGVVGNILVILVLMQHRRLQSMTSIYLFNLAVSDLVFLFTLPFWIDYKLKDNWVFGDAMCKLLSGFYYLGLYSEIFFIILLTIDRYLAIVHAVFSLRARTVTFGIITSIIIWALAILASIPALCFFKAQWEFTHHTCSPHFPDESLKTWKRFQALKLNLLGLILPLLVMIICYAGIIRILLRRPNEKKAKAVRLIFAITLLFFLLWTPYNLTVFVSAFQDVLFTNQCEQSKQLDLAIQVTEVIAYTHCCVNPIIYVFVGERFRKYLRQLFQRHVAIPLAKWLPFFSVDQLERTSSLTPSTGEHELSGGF
# [6] = molecular target: Cytochrome P450 2D6 (Homo sapiens, UniProt P10635); test: Inhibition of recombinant CYP2D6 expressed in baculovirus-infected insect cells using fluorogeinc substrate; format: ADME; summary of the method: as §1
# [7] = Half life in mouse at 2.5 mg/kg, iv; format: ADME, organism-based; design: dose 2.5 mg/kg, route intravenous; conditions: in vivo
# [8] = Clearance in mouse at 2.5 mg/kg, iv; format: ADME, organism-based; design: dose 2.5 mg/kg, route intravenous; conditions: in vivo
# [9] = tested on: Liver microsomes; test: Stability in human liver microsomes assessed as compound remaining; format: ADME, Microsome
# [10] = molecular target: Cytochrome P450 2C19 (Homo sapiens, UniProt P33261); test: Inhibition of recombinant CYP2C19 expressed in baculovirus-infected insect cells using fluorogeinc substrate; format: ADME; summary of the method: as §1
# [11] = molecular target: C-C chemokine receptor type 3 (Homo sapiens, UniProt P51677); test: Displacement of [125I]eotaxin from human CCR3 expressed in CHO CCR3/2 chimeric cells by scintillation counting; format: cell-based
# Summary of the method: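 Compound 11-point 3-fold dilutions, 40 μM to 0.7 nM final. 125I-Eotaxin at 0.2 nM final. Incubated 3 h at room temperature; nonspecific binding set with 100 nM eotaxin. Duplicates.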
# [12] = molecular target: T3, Chemokine receptor (Oryctolagus cuniculus, UniProt Q9MYJ9); test: Displacement of [125I]MIP-1alpha from CCR1 in rabbit PBMCs incubated for 60 mins; summary of the method: as §2
# T3 sequence (Q9MYJ9 whole entry): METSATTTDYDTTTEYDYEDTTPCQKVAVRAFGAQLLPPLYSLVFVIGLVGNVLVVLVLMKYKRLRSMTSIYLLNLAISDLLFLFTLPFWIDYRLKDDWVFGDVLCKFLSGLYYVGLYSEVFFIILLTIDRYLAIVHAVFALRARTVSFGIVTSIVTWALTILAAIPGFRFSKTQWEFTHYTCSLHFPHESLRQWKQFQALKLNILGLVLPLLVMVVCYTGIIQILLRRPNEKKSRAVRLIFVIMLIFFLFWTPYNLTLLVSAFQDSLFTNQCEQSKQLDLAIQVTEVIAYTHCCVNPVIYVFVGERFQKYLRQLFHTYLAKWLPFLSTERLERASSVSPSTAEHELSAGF
# [13] = Volume of distribution at steady state in mouse at 2.5 mg/kg, iv; format: ADME, organism-based; design: dose 2.5 mg/kg, route intravenous; conditions: in vivo, read-out: Vdss
# [14] = tested on: Liver; test: Stability in mouse liver microsomes assessed as compound remaining; format: ADME, Microsome
# [15] = molecular target: C-C chemokine receptor type 5 (Homo sapiens, UniProt P51681); test: Displacement of [125I]MIP-1beta from human CCR5 expressed in HT1080 cells by scintillation counting; format: cell-based, HT-1080
# Summary of the method: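 SPA using membranes from HT1080 cells stably expressing RAGE-activated human CCR5, 10 μg protein per well, with PVT-WGA-PS beads. Compound 11-point 3-fold dilutions, 40 μM to 0.7 nM final. 125I-MIP-1β at 0.1 nM final. Incubated 4 h at room temperature, read on TopCount.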
# [16] = Half life in mouse at 5.2 mg/kg, po; format: ADME, organism-based; design: dose 5.2 mg/kg, route oral; conditions: in vivo
# [17] = AUC in mouse at 2.5 mg/kg, iv; format: ADME, organism-based; design: dose 2.5 mg/kg, route intravenous; conditions: plasma
# [18] = Cmax in mouse at 5.2 mg/kg, po; format: ADME, organism-based; design: dose 5.2 mg/kg, route oral; conditions: in vivo
# [19] = molecular target: Cytochrome P450 3A4 (Homo sapiens, UniProt P08684); test: Inhibition of recombinant CYP3A4 expressed in baculovirus-infected insect cells using fluorogeinc substrate; format: ADME; summary of the method: as §1
# [20] = Thermodynamic solubility in pH 6.5 potassium phosphate buffer by HPLC method; format: physicochemical; conditions: read-out: Therm_solubility
# Summary of the method: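 Thermodynamic equilibrium solubility. Compound standard dissolved in methanol, with DMSO added if needed, and mixed 1:1 with 50 mM potassium phosphate pH 6.5. Vortexed, sonicated 30 s, shaken 15−24 h at room temperature, centrifuged. Quantified by HPLC-UV at 210 or 254 nm against a calibration curve.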
# [21] = molecular target: Voltage-gated inwardly rectifying potassium channel KCNH2 (Homo sapiens, UniProt Q12809); test: Inhibition of human ERG expressed in HEK293 cells assessed as reduction in peak tail current by whole cell patch clamp assay; format: cell-based
# Summary of the method: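 Whole-cell patch clamp on HEK-293 cells stably expressing the hERG α subunit. Inhibition measured on peak tail current. Aqueous buffer at pH 7.4, room temperature, no protein present.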
# [22] = molecular target: T4, C-C chemokine receptor type 1 (Homo sapiens, UniProt P32246); test: Antagonist activity at CCR1 in human THP1 cells assessed as inhibition of MIP-1alpha-induced calcium flux by FLIPR; format: functional, cell-based, THP-1
# T4 sequence (P32246 whole entry): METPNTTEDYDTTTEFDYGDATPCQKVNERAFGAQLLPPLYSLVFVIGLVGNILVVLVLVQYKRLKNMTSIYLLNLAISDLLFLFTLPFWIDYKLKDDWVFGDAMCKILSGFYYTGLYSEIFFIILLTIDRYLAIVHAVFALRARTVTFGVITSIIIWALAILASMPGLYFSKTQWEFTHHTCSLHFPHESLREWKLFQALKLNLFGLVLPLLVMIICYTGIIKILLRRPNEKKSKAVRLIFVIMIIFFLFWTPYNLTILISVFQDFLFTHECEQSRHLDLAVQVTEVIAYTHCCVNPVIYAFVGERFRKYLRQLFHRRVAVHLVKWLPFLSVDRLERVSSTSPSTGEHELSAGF
# Summary of the method: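 THP-1 cells loaded with fluo-3 AM and resuspended in assay buffer containing probenecid. Calcium flux was followed on FLIPR after adding MIP-1α at 20 nM. Compound effect was taken as the change in base-to-peak excursion relative to control. Run in duplicate.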
# [23] = molecular target: T4, C-C chemokine receptor type 1; test: Displacement of [125I]MIP-1alpha from CCR1 in human THP1 cells; format: cell-based, THP-1
# Summary of the method: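 THP-1 cells, 1 × 105, mixed with WGA PS SPA beads in RPMI 1640 (no phenol red) with 50 mM HEPES, 5 mM MgCl2, 1 mM CaCl2, 0.1% BSA. Compound in 3-fold dilutions, 8 μM to 140 pM final. [125I]-MIP-1α at 0.1 nM final. Incubated 12 h at room temperature, imaged by LEADseeker. Duplicates; IC50 from four-parameter logistic fit after nonspecific correction.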
# [24] = AUC in mouse at 5.2 mg/kg, po; format: ADME, organism-based; design: dose 5.2 mg/kg, route oral; conditions: plasma
# [25] = molecular target: T4, C-C chemokine receptor type 1; test: Antagonist activity at CCR1 in human THP1 cells assessed as inhibition of CK-8beta-induced calcium flux by FLIPR; format: functional, cell-based, THP-1
# [26] = molecular target: C-C chemokine receptor type 2 (Homo sapiens, UniProt P41597); test: Displacement of [125I]MCP1 from CCR2 in human THP1 cells; format: cell-based, THP-1
# C-C chemokine receptor type 2, sequence (P41597 whole entry): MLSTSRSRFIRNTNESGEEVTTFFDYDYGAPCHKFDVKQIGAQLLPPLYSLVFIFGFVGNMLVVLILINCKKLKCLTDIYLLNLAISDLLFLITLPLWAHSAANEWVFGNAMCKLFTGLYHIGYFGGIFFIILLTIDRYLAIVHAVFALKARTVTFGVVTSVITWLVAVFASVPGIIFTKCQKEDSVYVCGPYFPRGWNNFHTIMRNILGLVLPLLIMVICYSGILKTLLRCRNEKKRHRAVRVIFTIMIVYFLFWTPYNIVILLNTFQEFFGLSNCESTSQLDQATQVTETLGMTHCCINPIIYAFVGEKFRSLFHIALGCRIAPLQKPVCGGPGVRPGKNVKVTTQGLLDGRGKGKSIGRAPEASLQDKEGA
# C-C chemokine receptor type 3, sequence (P51677 whole entry, looked up): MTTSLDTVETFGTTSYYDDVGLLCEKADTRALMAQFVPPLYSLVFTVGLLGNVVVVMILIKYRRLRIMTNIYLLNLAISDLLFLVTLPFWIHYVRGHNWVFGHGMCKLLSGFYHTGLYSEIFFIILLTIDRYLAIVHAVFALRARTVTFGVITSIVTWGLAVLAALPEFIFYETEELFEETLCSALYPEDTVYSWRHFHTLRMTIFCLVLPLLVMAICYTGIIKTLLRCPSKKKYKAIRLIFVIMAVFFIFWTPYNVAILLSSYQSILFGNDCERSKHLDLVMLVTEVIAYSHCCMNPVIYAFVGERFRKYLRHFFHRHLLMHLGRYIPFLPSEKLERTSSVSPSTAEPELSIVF
# Cytochrome P450 2C19, sequence (P33261 whole entry): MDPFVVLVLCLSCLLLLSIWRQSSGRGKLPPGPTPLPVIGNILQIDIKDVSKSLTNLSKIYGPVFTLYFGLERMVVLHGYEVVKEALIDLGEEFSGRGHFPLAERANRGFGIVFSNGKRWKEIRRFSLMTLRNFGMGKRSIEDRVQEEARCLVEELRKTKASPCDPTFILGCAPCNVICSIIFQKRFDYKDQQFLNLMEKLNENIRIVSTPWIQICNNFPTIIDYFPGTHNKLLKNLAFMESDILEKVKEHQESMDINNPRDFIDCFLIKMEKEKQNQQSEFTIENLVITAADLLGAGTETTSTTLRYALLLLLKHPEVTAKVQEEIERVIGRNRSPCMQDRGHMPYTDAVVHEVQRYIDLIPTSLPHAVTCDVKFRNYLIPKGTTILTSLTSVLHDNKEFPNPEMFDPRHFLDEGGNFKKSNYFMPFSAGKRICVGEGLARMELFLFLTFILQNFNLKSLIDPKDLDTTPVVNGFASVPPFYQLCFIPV
# Voltage-gated inwardly rectifying potassium channel KCNH2, sequence (Q12809 whole entry): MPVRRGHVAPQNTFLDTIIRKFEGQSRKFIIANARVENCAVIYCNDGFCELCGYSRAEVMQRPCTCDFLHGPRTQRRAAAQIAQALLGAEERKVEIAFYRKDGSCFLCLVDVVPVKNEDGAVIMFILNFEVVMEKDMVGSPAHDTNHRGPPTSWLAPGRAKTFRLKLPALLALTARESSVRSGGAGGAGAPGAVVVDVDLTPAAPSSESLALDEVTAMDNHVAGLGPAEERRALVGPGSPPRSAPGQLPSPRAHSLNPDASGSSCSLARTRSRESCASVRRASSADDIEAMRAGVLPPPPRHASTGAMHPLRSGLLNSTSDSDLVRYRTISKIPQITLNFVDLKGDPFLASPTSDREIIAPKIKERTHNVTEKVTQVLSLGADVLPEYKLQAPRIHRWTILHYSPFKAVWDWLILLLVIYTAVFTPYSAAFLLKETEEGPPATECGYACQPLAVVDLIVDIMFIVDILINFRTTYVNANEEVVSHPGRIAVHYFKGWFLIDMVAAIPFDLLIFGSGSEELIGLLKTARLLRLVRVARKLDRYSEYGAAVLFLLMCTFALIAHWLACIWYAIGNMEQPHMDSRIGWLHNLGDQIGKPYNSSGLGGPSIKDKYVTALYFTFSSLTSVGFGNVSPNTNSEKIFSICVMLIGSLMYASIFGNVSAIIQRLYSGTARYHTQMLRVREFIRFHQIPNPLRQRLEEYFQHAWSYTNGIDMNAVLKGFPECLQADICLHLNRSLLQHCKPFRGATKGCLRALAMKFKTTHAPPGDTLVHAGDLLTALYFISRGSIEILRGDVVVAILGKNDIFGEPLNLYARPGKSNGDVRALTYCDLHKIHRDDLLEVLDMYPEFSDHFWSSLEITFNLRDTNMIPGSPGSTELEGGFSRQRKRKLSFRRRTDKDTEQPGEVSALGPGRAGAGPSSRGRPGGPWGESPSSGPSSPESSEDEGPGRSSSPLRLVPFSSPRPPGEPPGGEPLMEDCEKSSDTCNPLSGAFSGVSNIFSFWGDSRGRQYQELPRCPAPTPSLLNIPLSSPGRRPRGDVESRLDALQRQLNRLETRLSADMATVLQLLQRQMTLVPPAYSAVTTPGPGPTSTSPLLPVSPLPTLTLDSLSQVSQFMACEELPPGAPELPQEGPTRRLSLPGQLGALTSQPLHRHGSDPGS
# C-C chemokine receptor type 5, sequence (P51681 whole entry): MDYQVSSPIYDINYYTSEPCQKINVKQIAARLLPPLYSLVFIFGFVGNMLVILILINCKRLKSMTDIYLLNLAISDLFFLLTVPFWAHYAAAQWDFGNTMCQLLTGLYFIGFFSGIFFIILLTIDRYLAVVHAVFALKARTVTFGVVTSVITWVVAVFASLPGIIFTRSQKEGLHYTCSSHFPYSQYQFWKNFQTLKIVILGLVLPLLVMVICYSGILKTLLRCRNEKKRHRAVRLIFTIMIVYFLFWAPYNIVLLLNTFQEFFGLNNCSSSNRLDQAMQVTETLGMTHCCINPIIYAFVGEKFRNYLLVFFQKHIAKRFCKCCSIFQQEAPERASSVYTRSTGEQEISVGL
# Cytochrome P450 2D6, sequence (P10635 whole entry): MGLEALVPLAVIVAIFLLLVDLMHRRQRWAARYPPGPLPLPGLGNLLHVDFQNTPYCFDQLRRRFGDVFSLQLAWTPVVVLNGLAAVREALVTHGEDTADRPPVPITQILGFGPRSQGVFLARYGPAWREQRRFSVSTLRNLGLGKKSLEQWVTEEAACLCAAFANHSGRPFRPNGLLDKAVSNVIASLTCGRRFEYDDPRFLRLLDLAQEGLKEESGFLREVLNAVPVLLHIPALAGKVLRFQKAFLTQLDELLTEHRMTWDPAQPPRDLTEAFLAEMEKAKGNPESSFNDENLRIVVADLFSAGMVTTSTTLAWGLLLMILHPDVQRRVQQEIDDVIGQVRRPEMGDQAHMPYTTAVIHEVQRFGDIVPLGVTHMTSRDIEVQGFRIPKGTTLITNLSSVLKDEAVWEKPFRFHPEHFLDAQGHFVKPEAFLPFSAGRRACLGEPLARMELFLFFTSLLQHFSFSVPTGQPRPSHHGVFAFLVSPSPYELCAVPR
# Cytochrome P450 2C9, sequence (P11712 whole entry): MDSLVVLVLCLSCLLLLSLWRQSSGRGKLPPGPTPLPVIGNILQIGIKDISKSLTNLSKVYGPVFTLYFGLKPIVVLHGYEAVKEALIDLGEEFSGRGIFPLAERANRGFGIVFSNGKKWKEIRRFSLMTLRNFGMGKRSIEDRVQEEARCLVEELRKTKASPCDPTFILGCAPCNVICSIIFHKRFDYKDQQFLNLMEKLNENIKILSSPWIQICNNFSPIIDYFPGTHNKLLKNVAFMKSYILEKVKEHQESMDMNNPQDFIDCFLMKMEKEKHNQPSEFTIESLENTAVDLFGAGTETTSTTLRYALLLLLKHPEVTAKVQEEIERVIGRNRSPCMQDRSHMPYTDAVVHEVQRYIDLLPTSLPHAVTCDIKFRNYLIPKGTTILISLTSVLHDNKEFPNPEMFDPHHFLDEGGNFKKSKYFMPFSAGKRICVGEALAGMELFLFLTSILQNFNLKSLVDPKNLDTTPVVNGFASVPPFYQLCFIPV
# Cytochrome P450 3A4, sequence (P08684 whole entry): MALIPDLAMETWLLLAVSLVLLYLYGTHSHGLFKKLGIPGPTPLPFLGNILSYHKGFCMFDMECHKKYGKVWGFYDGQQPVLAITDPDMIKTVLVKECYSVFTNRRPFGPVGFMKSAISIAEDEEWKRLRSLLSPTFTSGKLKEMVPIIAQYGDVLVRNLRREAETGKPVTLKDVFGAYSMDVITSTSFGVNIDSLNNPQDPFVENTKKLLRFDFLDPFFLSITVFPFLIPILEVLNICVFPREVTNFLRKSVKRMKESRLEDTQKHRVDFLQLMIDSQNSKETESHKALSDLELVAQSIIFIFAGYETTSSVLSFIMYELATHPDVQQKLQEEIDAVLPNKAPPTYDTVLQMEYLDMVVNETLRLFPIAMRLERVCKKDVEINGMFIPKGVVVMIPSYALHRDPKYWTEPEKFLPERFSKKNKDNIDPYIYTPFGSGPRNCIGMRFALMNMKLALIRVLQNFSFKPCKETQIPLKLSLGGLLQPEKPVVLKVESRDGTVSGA
smiles,measurement,setting,value
CC(C)[C@@H](NC(=O)c1ccccc1)C(=O)N1CCC(c2ccc(Cl)cc2)CC1,Stability,[1],83%
same,bioavailability,[2],52%
same,pIC50,[3],< 4.40
same,pIC50,[4],< 4.60
same,pIC50,[5],< 4.52
same,pIC50,[6],< 4.40
same,half-life,[7],6.9 h
same,clearance,[8],12.5 mL/min/kg
same,Stability,[9],100%
same,pIC50,[10],< 4.40
same,pIC50,[11],< 4.52
same,pIC50,[12],6.26
same,Vd,[13],4.8 L/kg
same,Stability,[14],73%
same,pIC50,[15],< 4.70
same,half-life,[16],5.2 h
same,AUC,[17],5.9 µM·h
same,Cmax,[18],3.1 µM
same,pIC50,[19],< 4.40
same,solubility thermodynamic,[20],1 µg/mL
same,pIC50,[21],5.15
same,pIC50,[22],7.82
same,pIC50,[23],7.55
same,AUC,[24],6.6 µM·h
same,pIC50,[25],7.07
same,pIC50,[26],< 4.70
Cc1ccccc1C(=O)NC(C(=O)N1CCC(c2ccc(Cl)cc2)CC1)C(C)C (configuration not stated),pIC50,[23],7.44
